In the library only some 3.3% were active in any assay of this set; here they are far more common.
CendR NRP1 mod: NRP-1/CendR interaction modulation. FAM-RPARPAR peptide binding to NRP-1, fluorescence polarization. inhibition, % at 25 µM. 360,000 compounds, 0.85% hits;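 active = inhibition or corrected inhibition above about 18%, plus a signal ratio from 0.5 to 1.5, limit read from the data, passing the limit was not always enough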
Target sequence (O14786 whole entry, looked up): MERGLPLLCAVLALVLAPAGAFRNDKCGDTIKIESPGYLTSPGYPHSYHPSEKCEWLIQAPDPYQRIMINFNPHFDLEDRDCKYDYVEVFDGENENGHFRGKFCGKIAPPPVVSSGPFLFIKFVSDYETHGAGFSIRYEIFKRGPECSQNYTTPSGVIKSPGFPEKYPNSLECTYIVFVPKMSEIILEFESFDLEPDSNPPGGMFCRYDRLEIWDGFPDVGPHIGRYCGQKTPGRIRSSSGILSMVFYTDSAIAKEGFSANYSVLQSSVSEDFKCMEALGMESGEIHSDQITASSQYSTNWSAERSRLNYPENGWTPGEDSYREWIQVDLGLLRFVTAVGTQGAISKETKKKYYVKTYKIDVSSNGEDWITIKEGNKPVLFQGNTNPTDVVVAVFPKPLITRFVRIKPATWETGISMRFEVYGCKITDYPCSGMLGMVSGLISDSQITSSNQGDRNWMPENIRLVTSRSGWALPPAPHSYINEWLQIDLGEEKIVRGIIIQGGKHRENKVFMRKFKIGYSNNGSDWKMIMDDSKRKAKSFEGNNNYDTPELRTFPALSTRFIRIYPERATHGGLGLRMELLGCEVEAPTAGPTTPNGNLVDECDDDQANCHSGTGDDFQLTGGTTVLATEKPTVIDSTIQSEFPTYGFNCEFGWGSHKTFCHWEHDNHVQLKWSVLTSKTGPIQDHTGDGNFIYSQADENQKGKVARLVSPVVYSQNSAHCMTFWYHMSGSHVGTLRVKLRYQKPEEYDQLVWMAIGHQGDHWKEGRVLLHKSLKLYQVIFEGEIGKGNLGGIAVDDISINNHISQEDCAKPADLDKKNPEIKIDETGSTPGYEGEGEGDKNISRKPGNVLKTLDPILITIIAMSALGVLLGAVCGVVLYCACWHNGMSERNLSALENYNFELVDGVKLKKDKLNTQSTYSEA
SENP8 block-1: inhibitors of human SENP8 protease; AID 2540; 330,000 compounds, 1.2% hits; inhibition, % at 10 µM; Q96LD8; purified SENP8, Z-RLRGG-aminoluciferin cleavage, luminescence; in the data active = inhibition above about 50%
SENP1 FRET inh: blocks the human SENP1 SUMO protease catalytic domain; inhibition, % at 10 µM; recombinant SENP1 catalytic domain, CyPet-SUMO1-YPet FRET cleavage; AID 624204; Q9P0U3; 360,000 compounds, 0.21% hits;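 active = inhibition at least 30% at 10 µM, raw YFP signal under a set limit, fluorescence ratio 0.5 to 1.5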;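 also: 0% = enzyme with DMSO and 100% = no enzyme wells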
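system = hSENP1 catalytic domain, recombinant | reagent = SFCypet-SUMO1-SFYpet substrate at 25 nM | doses = one dose per compound, 10 µM, 0.5% DMSO | incubation = enzyme reaction for 50 min at room temperature, dark | measured by = FRET, CFP and YFP emission | controls = no-enzyme low, enzyme-DMSO high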
SENP8 block-2: blocks human SENP8 cleavage of Nedd8 substrate | AID 602440 | Q96LD8 | 360,000 compounds, 0.64% hits | inhibition, % at 20 µM | recombinant SENP8, Nedd8 substrate fluorescence; in the data active = inhibition mostly above about 40%, no sharp cut-off; inactive = mostly below about 27%
SENP7 block: blocks the human protease SENP7; 330,000 compounds, 1.5% hits; Q9BQF6; inhibition, % at 5 µM; AID 434973; recombinant SENP7, Z-RLRGG-aminoluciferin luminescence, 40 min;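 active = inhibition above about 50% at the single test dose, limit read from the data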;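 also: plate controls were DMSO with enzyme for no effect and no enzyme buffer wells for full effect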
SENP6 inh: inhibitors of human SENP6 protease; Q9GZR1; Recombinant SENP6 catalytic domain, aminoluciferin luminescence; inhibition, % at 10 µM; 330,000 compounds, 1.8% hits; AID 2599;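 active = inhibition above about 50% at the single tested dose, limit read from the data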;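 also: plate controls were DMSO wells with enzyme for no effect and DMSO wells lacking enzyme for full effect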
An asterisk follows results filed as active.

COc1ccccc1NS(=O)(=O)c1ccc(N/N=C/C=C/c2ccccc2[N+](=O)[O-])c([N+](=O)[O-])c1 was read as CendR NRP1 mod 29*, SENP8 block-1 2, SENP1 FRET inh 5, SENP8 block-2 34, SENP7 block 5 and SENP6 inh 8.
N#Cc1ccc(N2Cc3ccccc3C2=NC(=O)c2cccnc2Cl)cc1 was read as CendR NRP1 mod 1, SENP8 block-1 -1, SENP1 FRET inh -1, SENP8 block-2 -18, SENP7 block 11 and SENP6 inh 27.
Screening Cc1c(NC(=O)Cn2nc(C(F)(F)F)c3c2CCCC3)c(=O)n(-c2ccccc2)n1C returned CendR NRP1 mod 23*, SENP8 block-1 -1, SENP1 FRET inh 2, SENP8 block-2 15, SENP7 block -2 and SENP6 inh -12.
Oc1csc(Cc2nc(-c3ccc(-c4ccccc4)cc3)cs2)n1 was read as CendR NRP1 mod -18, SENP8 block-1 -5, SENP1 FRET inh 18, SENP8 block-2 -37, SENP7 block -6 and SENP6 inh 10.
`COc1cc(/C=C2\SC(=S)N(NC(=O)c3cccnc3)C2=O)ccc1O` gave CendR NRP1 mod -188, SENP8 block-1 -3, SENP1 FRET inh 49*, SENP8 block-2 30, SENP7 block 6 and SENP6 inh -18.
`C/C=C/c1cccc(-c2nc(C(=O)N3CCOCC3)cc3c2[C@H](CCO)N(C(=O)NC(C)C)C3)c1` gave CendR NRP1 mod 8, SENP1 FRET inh 1 and SENP8 block-2 13.
`COc1ccc(CC(=O)OCC(=O)Nc2cc(Cl)ccc2C)cc1` gave CendR NRP1 mod 11, SENP8 block-1 -5, SENP1 FRET inh 6, SENP8 block-2 -1, SENP7 block 14 and SENP6 inh 0.
`CC1(c2nnnn2-c2ccc3c(c2)OCCO3)CCC(=O)N1CCc1c[nH]c2ccccc12` (stereo unspecified) gave CendR NRP1 mod 5, SENP1 FRET inh 0 and SENP8 block-2 20.
`Cc1ccc(N2CCN(C(C(=O)Nc3c(C)cccc3C)c3cccc(F)c3)CC2)cc1` (stereo unspecified) gave CendR NRP1 mod -1, SENP1 FRET inh 3 and SENP8 block-2 15.
Cc1nn2cc(-c3cccc(Cl)c3)cnc2c1Cl was read as CendR NRP1 mod 4, SENP8 block-1 20, SENP1 FRET inh 0, SENP8 block-2 21, SENP7 block 71* and SENP6 inh -1.
Screening COCCNC(=O)C1CCCN(C(=O)COc2ccc(Cl)cc2Cl)CC1 (stereo unspecified) returned CendR NRP1 mod 3, SENP1 FRET inh 1 and SENP8 block-2 17.
For COc1cccc(C2=NN(C(=O)c3ccccc3)C(O)(C(F)(F)F)C2)c1 (stereo unspecified) the results were CendR NRP1 mod 1, SENP8 block-1 6, SENP1 FRET inh 16, SENP8 block-2 30, SENP7 block 2 and SENP6 inh -10.
For CCCn1nc(C(=O)Nc2cc(OCC)c(N3CCOCC3)cc2OCC)c2ccccc2c1=O the results were CendR NRP1 mod 22*, SENP1 FRET inh 2 and SENP8 block-2 25.
Screening O=C(NCc1ccc(F)cc1F)[C@@H]1CCCN1C(=O)[C@@H]1CCCN1C(=O)c1cccc2ccccc12 returned CendR NRP1 mod -3, SENP1 FRET inh 2 and SENP8 block-2 10.
COc1cccc(C(=O)Nc2ccccc2C(=O)N2CCCC2)c1 was read as CendR NRP1 mod 3, SENP8 block-1 -1, SENP1 FRET inh 1, SENP8 block-2 27, SENP7 block -3 and SENP6 inh 14.
For COc1cccc(/C=C2\SC(=S)N(CCCC(=O)N3CCCC3)C2=O)c1 the results were CendR NRP1 mod -13, SENP8 block-1 48, SENP1 FRET inh 1, SENP8 block-2 12, SENP7 block 65* and SENP6 inh 78*.
Screening Cc1cccc2nc(-c3ccccc3)nc(N3CCC(O)(c4ccc(Cl)cc4)CC3)c12 returned CendR NRP1 mod 31*, SENP8 block-1 -2, SENP1 FRET inh -1, SENP8 block-2 -72, SENP7 block 8 and SENP6 inh 0.
Screening Nc1n[nH]c(-c2ccccc2)n1 returned CendR NRP1 mod 7, SENP8 block-1 -4, SENP1 FRET inh -1, SENP8 block-2 19, SENP7 block -2 and SENP6 inh -18.
`O=C(c1ccc(Br)c(S(=O)(=O)N2CCOCC2)c1)N1CCN(C/C=C/c2ccccc2)CC1` gave CendR NRP1 mod 10, SENP1 FRET inh -1 and SENP8 block-2 22.
`C=C[C@]1(C)C=C2CCC3[C@](C)(CCC[C@@]3(C)C(=O)O)C2CC1` (stereo partly specified) gave CendR NRP1 mod -41, SENP8 block-1 6, SENP1 FRET inh 3, SENP8 block-2 60*, SENP7 block 8 and SENP6 inh 6.
`CCN1C(=O)[C@H]2[C@@H](c3ccc(C(F)(F)F)cc3)N[C@]3(CCCN(Cc4ccccc4)C3=O)[C@H]2C1=O` gave CendR NRP1 mod -13, SENP1 FRET inh 2 and SENP8 block-2 8.
`NS(=O)(=O)c1ccc(CCNC(=O)COC(=O)CCc2c[nH]c3ccccc23)cc1` gave CendR NRP1 mod 11, SENP8 block-1 -14, SENP1 FRET inh 0, SENP8 block-2 -1, SENP7 block -4 and SENP6 inh 13.
`CN(C)/C=C1/C(=O)N(c2ccc([N+](=O)[O-])cc2)N=C1c1ccccc1` gave SENP8 block-1 96*, SENP7 block 97* and SENP6 inh 101*.
Screening C=CCC1(CC=C)CCCN1C(=O)c1cc(COc2cccc(OC)c2)on1 returned CendR NRP1 mod 21*, SENP8 block-1 9, SENP1 FRET inh 0, SENP8 block-2 10, SENP7 block 0 and SENP6 inh 12.
Screening Cc1noc(C)c1COc1ccccc1C(=O)N(C)Cc1ccc(C(C)(C)C)cc1 returned CendR NRP1 mod 8, SENP8 block-1 -15, SENP1 FRET inh -1, SENP8 block-2 10, SENP7 block -9 and SENP6 inh -13.
For CC(C)NC(=O)Nc1ccc2c(c1)C(=O)N([C@H](C)CO)C[C@H](C)[C@@H](CN(C)S(=O)(=O)c1cccs1)O2 the results were CendR NRP1 mod 25*, SENP8 block-1 -5, SENP1 FRET inh 2, SENP8 block-2 0, SENP7 block 7 and SENP6 inh -16.
CC1(C)CC(=O)C2=C(C1)Nc1ccccc1NC2c1ccc(F)c(F)c1 (stereo unspecified) was read as CendR NRP1 mod 11, SENP8 block-1 14, SENP1 FRET inh 2, SENP8 block-2 -12, SENP7 block 3 and SENP6 inh 4.
For Cc1ccc(NC(=O)c2ccccc2)s1 the results were CendR NRP1 mod -4, SENP8 block-1 0, SENP1 FRET inh 0, SENP8 block-2 11, SENP7 block -3 and SENP6 inh 3.
Screening O=C(CN1CCc2ccccc2C1)Nc1ccc(Br)cc1 returned CendR NRP1 mod -13, SENP8 block-1 2, SENP1 FRET inh 1, SENP8 block-2 16, SENP7 block 3 and SENP6 inh 2.
For CCCCOc1ccc(S(=O)(=O)NC(=O)C2(C)CCN2C(=O)c2c(C)noc2C)cc1 (stereo unspecified) the results were CendR NRP1 mod -6, SENP1 FRET inh 2 and SENP8 block-2 14.
